In ChEMBL document CHEMBL5674890, “Selective inhibition of CBP/p300 HAT by A-485 results in suppression of lipogenesis and hepatic gluconeogenesis” (Cell Death Dis, 2020):

Assays:
Format in all cases: organism-based
Details in all cases: in vivo, 168 h, time 1 weeks
[1] = Toxicity in C57BL/6 mouse supplemented with normal chow diet assessed as effect on body weight at 20 mg/kg/day, ip administered for 1 week
Method in brief: (§1)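 Male C57BL/6 mice, 8 weeks old, on normal chow, 12 h light/dark, barrier housing. Dosed intraperitoneally 20 mg·kg−1·day−1 for 7 days alongside vehicle-injected controls. Body weight followed over treatment; food intake, VO2, VCO2, respiratory exchange ratio, and plasma total cholesterol and triglyceride recorded. Mean ± SEM, n = 5–9; t test, P < 0.05.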

[2] = Toxicity in C57BL/6 mouse supplemented with normal chow diet assessed as effect on food intake at 20 mg/kg/day, ip administered for 1 week; method in brief: as §1
[3] = Toxicity in C57BL/6 mouse supplemented with normal chow diet assessed as effect on oxygen consumption at 20 mg/kg/day, ip administered for 1 week; method in brief: as §1
[4] = Toxicity in C57BL/6 mouse supplemented with normal chow diet assessed as effect on carbon dioxide production at 20 mg/kg/day, ip administered for 1 week; method in brief: as §1
[5] = Toxicity in C57BL/6 mouse supplemented with normal chow diet assessed as effect on respiratory exchange ratios at 20 mg/kg/day, ip administered for 1 week; method in brief: as §1
[6] = Toxicity in C57BL/6 mouse supplemented with normal chow diet assessed as effect on plasma total cholesterol content at 20 mg/kg/day, ip administered for 1 week; method in brief: as §1
[7] = Toxicity in C57BL/6 mouse supplemented with normal chow diet assessed as effect on triglyceride levels at 20 mg/kg/day, ip administered for 1 week; method in brief: as §1

Measured: Activity

CNC(=O)Nc1ccc2c(c1)CC[C@@]21OC(=O)N(CC(=O)N(Cc2ccc(F)cc2)[C@@H](C)C(F)(F)F)C1=O
Non-Toxic: all assays above
